A value given as a limit tells only on which side of the number the result lay.

Here are results for four molecules from ChEMBL document CHEMBL3525942, “Disposition and metabolism of [14C]SB-649868, an orexin 1 and 2 receptor antagonist, in humans” (Drug Metab Dispos, 2011).

Series [1] has as its system Plasma. The series can be described thus: Drug level in human plasma assessed as radioactivity treated with [14C]SB-649868 at 30 mg, po single dose after 12 hrs by HPLC-MSn analysis. More on the design: dosed compound name [14C]SB-649868. Particulars: in vivo. The class given is ADME, organism-based. The method, boiled down:
(§1)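 Plasma taken 3, 12, 24 and 48 h after one oral 30 mg [14C] dose, extracted, and run on radio-HPLC: C8 column, 45 mM ammonium acetate pH 3.8 and acetonitrile gradient, 1 ml/min. Fractions collected into scintillant plates and counted 5 min. Extraction recovery measured; data corrected when recovery was <85%. Values are % of plasma radioactivity, BQL 1%; n=7 at 3 and 12 h.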

Series [2] has as its system Plasma. The series can be described thus: Drug level in human plasma assessed as radioactivity treated with [14C]SB-649868 at 30 mg, po single dose after 48 hrs by HPLC-MSn analysis. Particulars: in vivo. The class given is ADME, organism-based. More on the design: dosed compound name [14C]SB-649868. The method, boiled down: as §1
In series [3] the test system is Plasma. Briefly: Drug level in human plasma assessed as radioactivity treated with [14C]SB-649868 at 30 mg, po single dose after 24 hrs by HPLC-MSn analysis. It is filed as ADME, organism-based. More on the design: dosed compound name [14C]SB-649868. As to conditions: in vivo. The procedure, abridged: as §1
Series [4] in a line: Drug level in human urine treated with [14C]SB-649868 at 30 mg, po single dose after 0 to 72 hrs by HPLC-MSn analysis. As to conditions: in vivo, 0-72 h.
A short description of series [5]: Drug level in human feces treated with [14C]SB-649868 at 30 mg, po single dose by HPLC-MSn analysis. Particulars: in vivo.
Series [6] deals with Plasma. Briefly: Drug level in human plasma assessed as radioactivity treated with [14C]SB-649868 at 30 mg, po single dose after 3 hrs by HPLC-MSn analysis. The class given is ADME, organism-based. More on the design: dosed compound name [14C]SB-649868. As to conditions: in vivo. The method, boiled down: as §1
The test system of series [7] is Homo sapiens. Briefly: Apparent oral clearance in human plasma treated with [14C]SB-649868 at 30 mg, po single dose. The class given is ADME, organism-based. More on the design: dosed compound name [14C]SB-649868. Particulars: in vivo. The procedure, abridged:
(§2)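 Eight healthy men given one oral 30 mg [14C] capsule. Plasma sampled 0.25–96 h. Parent measured in 50 µl plasma after acetonitrile precipitation with deuterated internal standard, by HPLC-MS/MS (positive-ion MRM). Calibration 5–5000 ng/ml, 1/x2 weighted. Noncompartmental analysis: t1/2 = ln2/λz, linear-up/log-down trapezoid AUC, CL/F = Dose/AUC0-inf.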

For series [8], the system named is Homo sapiens. The series can be described thus: Cmax in human plasma treated with [14C]SB-649868 at 30 mg, po single dose. The class given is ADME, organism-based. More on the design: dosed compound name [14C]SB-649868. As to conditions: in vivo. The procedure, abridged: as §2
The nature of series [9]: Elimination half life in dog. It is filed as ADME, organism-based, Canis lupus familiaris. More on the design: dosed compound name [14C]SB-649868. Particulars: in vivo, read-out: Compound recovery.
The subject of series [10] is Homo sapiens. Briefly: Tmax in human plasma treated with [14C]SB-649868 at 30 mg, po single dose. The class given is ADME, organism-based. More on the design: dosed compound name [14C]SB-649868. As to conditions: in vivo. The method, boiled down: as §2
The nature of series [11]: Terminal phase half life in human at 10 to 60 mg. The class given is ADME, organism-based. More on the design: dosed compound name [14C]SB-649868. Particulars: in vivo, read-out: Compound recovery (converted).
A short description of series [12]: Elimination half life in rat. The class given is ADME, organism-based. More on the design: dosed compound name [14C]SB-649868. Particulars: in vivo, read-out: Compound recovery.
The subject of series [13] is Homo sapiens. The series can be described thus: Apparent half life in human plasma treated with [14C]SB-649868 at 30 mg, po single dose. More on the design: dosed compound name [14C]SB-649868. As to conditions: in vivo. It is filed as ADME, organism-based. The procedure, abridged:
as §2

Series [14] deals with Plasma. The series can be described thus: Drug recovery in human plasma at 30, po single dose after 3 hrs by HPLC-MSn analysis. The class given is ADME, organism-based. More on the design: dosed compound name [14C]SB-649868. The method, boiled down: as §1
The subject of series [15] is Plasma. Briefly: Drug recovery in human plasma at 30, po single dose after 48 hrs by HPLC-MSn analysis. More on the design: dosed compound name [14C]SB-649868. It is filed as ADME, organism-based. The method, boiled down: as §1
Series [16] relates to Homo sapiens. Briefly: AUC (0 to infinity) in human plasma treated with [14C]SB-649868 at 30 mg, po single dose. More on the design: dosed compound name [14C]SB-649868. As to conditions: in vivo. It is filed as ADME, organism-based. The procedure, abridged: as §2
The test system of series [17] is Homo sapiens. Briefly: AUC (0 to t) in human plasma treated with [14C]SB-649868 at 30 mg, po single dose. The class given is ADME, organism-based. As to conditions: in vivo. More on the design: dosed compound name [14C]SB-649868. The procedure, abridged:
as §2

Consider `Cc1nc(C(=O)N2CCCC[C@H]2CN)c(-c2ccc(F)cc2)s1`, for which the Compound recovery in the series on Plasma [1] is listed as 1%; with Plasma [2], 3%; with Plasma [3], 1.9%; in series [4], 0.6%; in series [5], 1.5%; in the series on Plasma [6], 1.3%.
For `Cc1nc(C(=O)N2CCCC[C@H]2CN2C(=O)c3cccc(O)c3CC2O)c(-c2ccc(F)cc2)s1` (stereo not given in full), the Compound recovery was 16.8% with Plasma [1]; 15.1% with Plasma [2]; 19.3% in the series with Plasma [3]; 0.2% in series [4]; 2.6% in series [5]; 6% with Plasma [6].
`Cc1nc(C(=O)N2CCCC[C@H]2CNC(=O)c2cccc(O)c2CC(=O)O)c(-c2ccc(F)cc2)s1`: the Compound recovery is on record as 6.7% in the series with Plasma [1]; under 1 in the series on Plasma [2]; 4.2% in the series with Plasma [3]; 1.5% in series [4]; 10.3% in [5]; under 1 in the series on Plasma [6].
With `Cc1nc(C(=O)N2CCCC[C@H]2CNC(=O)c2cccc3occc23)c(-c2ccc(F)cc2)s1` [SB-649868], the Compound recovery with Plasma [1] was 33.2%; with Homo sapiens [7] it was 3610 mL/h; in the series with Homo sapiens [8] it was 1.2 µg/mL; with Plasma [2], under 1; in the series on Plasma [3], 9.8%; with Homo sapiens [10], 4 h. Besides, the Compound recovery in the series on Homo sapiens [13] is 4.8 h; in the series on Plasma [14], 97%; in the series on Plasma [15], 34%; in series [4], “Below quantification limit”; in series [5] it was “Below quantification limit”; in the series on Homo sapiens [16] it was 8.3 µg·h/mL. Moreover, the Compound recovery with Plasma [6] was found to be 67.7%; with Homo sapiens [17], 8.2 µg·h/mL. Also, the results for the half-life in series [9], in series [11] and in series [12] were under 1 h, 2.2 h and under 1 h, respectively.
